Data taken from ChEMBL document CHEMBL3098105, “7,7'-Diazaindirubin--a small molecule inhibitor of casein kinase 2 in vitro and in cells” (Bioorg Med Chem, 2014).

How the values were obtained:
[1] = target: Tyrosine-protein kinase Fgr (Homo sapiens) (UniProt P09769); test: Inhibition of FGR (unknown origin) assessed as residual activity at 1 uM relative to control
[2] = target: Fibroblast growth factor receptor 1 (Homo sapiens) (UniProt P11362); test: Inhibition of FGF-R1 (unknown origin) assessed as residual activity at 1 uM relative to control
[3] = target: Serine/threonine-protein kinase B-raf (Homo sapiens) (UniProt P15056); test: Inhibition of wild type B-RAF (unknown origin) assessed as residual activity at 1 uM relative to control
PC-3 = test: Antiproliferative activity against human PC3 cells after 3 days by sulforhodamine B assay; assay type: functional; conditions: PC-3, 72 h
In short: (§1)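 Tested in the NCI 60 cell line panel. GI50 is the concentration giving 50% inhibition of cell growth, and values are the mean of two series of tests.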

SN12C = test: Antiproliferative activity against human SN12C cells after 3 days by sulforhodamine B assay; assay type: functional; conditions: 72 h
A498 = test: Antiproliferative activity against human A498 cells after 3 days by sulforhodamine B assay; assay type: functional; conditions: A498, 72 h; in short: as §1
MDA-MB-435 = test: Antiproliferative activity against human MDA-MB-435 cells after 3 days by sulforhodamine B assay; assay type: functional; conditions: MDA-MB-435, 72 h; in short: as §1
SW-620 = test: Antiproliferative activity against human SW620 cells after 3 days by sulforhodamine B assay; assay type: functional; conditions: SW-620, 72 h
[4] = target: Death-associated protein kinase 3 (Homo sapiens) (UniProt O43293); test: Inhibition of human ZIPK assessed as residual activity at 1 uM relative to control
[5] = target: Serine/threonine-protein kinase VRK2 (Homo sapiens) (UniProt Q86Y07); test: Inhibition of human VRK2 assessed as residual activity at 1 uM relative to control
[6] = target: Tyrosine-protein kinase TXK (Homo sapiens) (UniProt P42681); test: Inhibition of human Txk assessed as residual activity at 1 uM relative to control
[7] = target: BDNF/NT-3 growth factors receptor (Homo sapiens) (UniProt Q16620); test: Inhibition of human TrkB assessed as residual activity at 1 uM relative to control
[8] = target: Ribosomal protein S6 kinase alpha-1 (Homo sapiens) (UniProt Q15418); test: Inhibition of human Rsk1 assessed as residual activity at 1 uM relative to control
[9] = target: Receptor-interacting serine/threonine-protein kinase 2 (Homo sapiens) (UniProt O43353); test: Inhibition of human RIPK2 assessed as residual activity at 1 uM relative to control
[10] = target: Proto-oncogene tyrosine-protein kinase receptor Ret (Homo sapiens) (UniProt P07949); test: Inhibition of human Ret assessed as residual activity at 1 uM relative to control
HOP-62 = test: Antiproliferative activity against human HOP62 cells after 3 days by sulforhodamine B assay; assay type: functional; conditions: HOP-62, 72 h; in short: as §1
MCF7 = test: Cell cycle arrest in human MCF7 cells assessed as accumulation at G2/M phase at 1 uM after 24 hrs using propidium iodide staining by FACS analysis (reference value: 22.13%); assay type: functional
[11] = target: Protein kinase C iota type (Homo sapiens) (UniProt P41743); test: Inhibition of human PKCiota assessed as residual activity at 1 uM relative to control
[12] = target: Serine/threonine-protein kinase PAK 3 (Homo sapiens) (UniProt O75914); test: Inhibition of human PAK3 assessed as residual activity at 1 uM relative to control
[13] = target: Serine/threonine-protein kinase NLK (Homo sapiens) (UniProt Q9UBE8); test: Inhibition of human NLK assessed as residual activity at 1 uM relative to control
[14] = target: Serine/threonine-protein kinase Nek11 (Homo sapiens) (UniProt Q8NG66); test: Inhibition of human NEK11 assessed as residual activity at 1 uM relative to control
[15] = target: Serine/threonine-protein kinase Nek6 (Homo sapiens) (UniProt Q9HC98); test: Inhibition of human NEK6 assessed as residual activity at 1 uM relative to control
[16] = target: Serine/threonine-protein kinase MRCK beta (Homo sapiens) (UniProt Q9Y5S2); test: Inhibition of human MRCKbeta assessed as residual activity at 1 uM relative to control
[17] = target: Dual specificity mitogen-activated protein kinase kinase 1 (Homo sapiens) (UniProt Q02750); test: Inhibition of human MEK1 assessed as residual activity at 1 uM relative to control
[18] = target: Insulin receptor-related protein (Homo sapiens) (UniProt P14616); test: Inhibition of human IRR assessed as residual activity at 1 uM relative to control
[19] = target: Glycogen synthase kinase-3 alpha (Homo sapiens) (UniProt P49840); test: Inhibition of human GSK3alpha assessed as residual activity at 1 uM relative to control
[20] = target: Ephrin type-A receptor 8 (Homo sapiens) (UniProt P29322); test: Inhibition of human EphA8 assessed as residual activity at 1 uM relative to control
[21] = target: Ephrin type-A receptor 5 (Homo sapiens) (UniProt P54756); test: Inhibition of human EphA5 assessed as residual activity at 1 uM relative to control
[22] = target: Epidermal growth factor receptor (Homo sapiens) (UniProt P00533); test: Inhibition of human EGFR assessed as residual activity at 1 uM relative to control
[23] = target: Eukaryotic elongation factor 2 kinase (Homo sapiens) (UniProt O00418); test: Inhibition of human eEF-2K assessed as residual activity at 1 uM relative to control
[24] = target: Serine/threonine-protein kinase 17A (Homo sapiens) (UniProt Q9UEE5); test: Inhibition of human DRAK1 assessed as residual activity at 1 uM relative to control
[25] = target: Discoidin domain-containing receptor 2 (Homo sapiens) (UniProt Q16832); test: Inhibition of human DDR2 assessed as residual activity at 1 uM relative to control
[26] = target: RAF proto-oncogene serine/threonine-protein kinase (Homo sapiens) (UniProt P04049); test: Inhibition of human c-RAF assessed as residual activity at 1 uM relative to control
[27] = target: Calcium/calmodulin-dependent protein kinase type II subunit delta (Homo sapiens) (UniProt Q13557); test: Inhibition of human CaMK2delta assessed as residual activity at 1 uM relative to control
[28] = target: Calcium/calmodulin-dependent protein kinase type II subunit gamma (Homo sapiens) (UniProt Q13555); test: Inhibition of human CaMK2gamma assessed as residual activity at 1 uM relative to control
[29] = target: Aurora kinase B (Homo sapiens) (UniProt Q96GD4); test: Inhibition of Aurora-B (unknown origin) assessed as residual activity at 10 uM relative to control
Homo sapiens = species: Homo sapiens; test: Inhibition of S6K (unknown origin) assessed as residual activity at 1 uM relative to control
[30] = target: Dual specificity tyrosine-phosphorylation-regulated kinase 2 (Homo sapiens) (UniProt Q92630); test: Inhibition of human DYRK2 assessed as residual activity at 1 uM relative to control

Sequence of Calcium/calmodulin-dependent protein kinase type II subunit delta (Homo sapiens) (Q13557 whole entry): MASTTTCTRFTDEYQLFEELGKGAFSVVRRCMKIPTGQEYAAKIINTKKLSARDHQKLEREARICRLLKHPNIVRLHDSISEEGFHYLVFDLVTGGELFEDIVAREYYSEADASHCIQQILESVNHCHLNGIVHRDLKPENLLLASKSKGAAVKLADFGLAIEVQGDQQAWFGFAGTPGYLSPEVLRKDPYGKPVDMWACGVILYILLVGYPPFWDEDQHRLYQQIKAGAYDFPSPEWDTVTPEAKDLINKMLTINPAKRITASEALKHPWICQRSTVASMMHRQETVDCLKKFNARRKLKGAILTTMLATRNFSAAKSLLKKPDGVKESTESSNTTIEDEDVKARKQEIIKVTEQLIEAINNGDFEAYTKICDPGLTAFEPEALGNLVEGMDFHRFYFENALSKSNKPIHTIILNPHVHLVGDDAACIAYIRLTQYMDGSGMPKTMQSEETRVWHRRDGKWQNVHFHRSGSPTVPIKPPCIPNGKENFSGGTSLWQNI
Sequence of Receptor-interacting serine/threonine-protein kinase 2 (Homo sapiens) (O43353 whole entry): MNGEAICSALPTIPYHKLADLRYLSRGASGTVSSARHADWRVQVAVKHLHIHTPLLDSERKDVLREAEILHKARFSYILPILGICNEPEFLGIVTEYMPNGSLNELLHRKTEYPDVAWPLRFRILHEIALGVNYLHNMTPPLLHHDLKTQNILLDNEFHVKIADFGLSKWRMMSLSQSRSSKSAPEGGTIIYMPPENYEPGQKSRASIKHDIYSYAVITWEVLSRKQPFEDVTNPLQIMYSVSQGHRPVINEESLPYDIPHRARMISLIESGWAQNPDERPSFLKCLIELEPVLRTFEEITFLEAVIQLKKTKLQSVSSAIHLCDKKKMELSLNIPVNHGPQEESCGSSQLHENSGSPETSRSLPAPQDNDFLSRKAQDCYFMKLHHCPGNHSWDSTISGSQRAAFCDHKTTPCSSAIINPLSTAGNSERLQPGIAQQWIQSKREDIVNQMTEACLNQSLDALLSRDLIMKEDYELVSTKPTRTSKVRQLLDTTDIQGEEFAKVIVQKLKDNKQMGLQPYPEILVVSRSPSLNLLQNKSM
Sequence of Glycogen synthase kinase-3 alpha (Homo sapiens) (P49840 2-483 limits assumed): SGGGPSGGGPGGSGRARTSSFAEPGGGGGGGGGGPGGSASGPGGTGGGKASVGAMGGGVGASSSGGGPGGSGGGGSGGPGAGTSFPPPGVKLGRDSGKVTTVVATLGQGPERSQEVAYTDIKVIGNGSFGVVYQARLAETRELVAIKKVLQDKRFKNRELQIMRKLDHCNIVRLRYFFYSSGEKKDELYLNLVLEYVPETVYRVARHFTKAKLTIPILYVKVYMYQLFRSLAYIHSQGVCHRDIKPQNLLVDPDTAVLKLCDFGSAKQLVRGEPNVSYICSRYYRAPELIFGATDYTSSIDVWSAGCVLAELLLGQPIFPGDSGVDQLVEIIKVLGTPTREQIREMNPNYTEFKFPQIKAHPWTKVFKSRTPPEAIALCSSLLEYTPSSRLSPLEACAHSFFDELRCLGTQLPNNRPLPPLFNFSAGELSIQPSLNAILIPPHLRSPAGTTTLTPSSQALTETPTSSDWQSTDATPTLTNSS
Sequence of Serine/threonine-protein kinase NLK (Homo sapiens) (Q9UBE8 whole entry): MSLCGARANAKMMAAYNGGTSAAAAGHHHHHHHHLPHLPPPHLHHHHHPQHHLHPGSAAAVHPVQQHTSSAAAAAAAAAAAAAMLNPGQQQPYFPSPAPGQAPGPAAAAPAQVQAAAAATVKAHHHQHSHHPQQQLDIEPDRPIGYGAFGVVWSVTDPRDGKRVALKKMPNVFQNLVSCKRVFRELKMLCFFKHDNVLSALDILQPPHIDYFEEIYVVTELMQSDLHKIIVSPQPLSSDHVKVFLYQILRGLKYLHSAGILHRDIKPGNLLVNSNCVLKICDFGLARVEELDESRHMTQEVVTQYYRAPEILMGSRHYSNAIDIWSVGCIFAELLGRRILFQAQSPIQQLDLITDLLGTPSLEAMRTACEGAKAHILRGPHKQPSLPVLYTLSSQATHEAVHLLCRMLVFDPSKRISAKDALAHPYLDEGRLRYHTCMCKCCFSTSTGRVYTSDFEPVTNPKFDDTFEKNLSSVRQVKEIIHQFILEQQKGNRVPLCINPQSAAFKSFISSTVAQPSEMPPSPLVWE
Sequence of Serine/threonine-protein kinase 17A (Homo sapiens) (Q9UEE5 whole entry, the tested form may be a part): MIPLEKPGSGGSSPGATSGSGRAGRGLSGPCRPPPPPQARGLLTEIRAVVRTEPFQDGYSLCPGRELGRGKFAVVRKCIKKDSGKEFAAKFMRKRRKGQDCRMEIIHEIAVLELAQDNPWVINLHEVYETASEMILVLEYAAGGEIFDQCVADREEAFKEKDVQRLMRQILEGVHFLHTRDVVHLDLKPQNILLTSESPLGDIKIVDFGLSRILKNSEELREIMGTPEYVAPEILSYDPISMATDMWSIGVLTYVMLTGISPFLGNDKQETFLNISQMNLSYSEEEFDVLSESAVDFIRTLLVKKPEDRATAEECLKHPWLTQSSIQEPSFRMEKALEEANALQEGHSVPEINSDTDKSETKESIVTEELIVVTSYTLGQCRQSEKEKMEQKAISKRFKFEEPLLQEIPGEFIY
Sequence of Serine/threonine-protein kinase MRCK beta (Homo sapiens) (Q9Y5S2 whole entry): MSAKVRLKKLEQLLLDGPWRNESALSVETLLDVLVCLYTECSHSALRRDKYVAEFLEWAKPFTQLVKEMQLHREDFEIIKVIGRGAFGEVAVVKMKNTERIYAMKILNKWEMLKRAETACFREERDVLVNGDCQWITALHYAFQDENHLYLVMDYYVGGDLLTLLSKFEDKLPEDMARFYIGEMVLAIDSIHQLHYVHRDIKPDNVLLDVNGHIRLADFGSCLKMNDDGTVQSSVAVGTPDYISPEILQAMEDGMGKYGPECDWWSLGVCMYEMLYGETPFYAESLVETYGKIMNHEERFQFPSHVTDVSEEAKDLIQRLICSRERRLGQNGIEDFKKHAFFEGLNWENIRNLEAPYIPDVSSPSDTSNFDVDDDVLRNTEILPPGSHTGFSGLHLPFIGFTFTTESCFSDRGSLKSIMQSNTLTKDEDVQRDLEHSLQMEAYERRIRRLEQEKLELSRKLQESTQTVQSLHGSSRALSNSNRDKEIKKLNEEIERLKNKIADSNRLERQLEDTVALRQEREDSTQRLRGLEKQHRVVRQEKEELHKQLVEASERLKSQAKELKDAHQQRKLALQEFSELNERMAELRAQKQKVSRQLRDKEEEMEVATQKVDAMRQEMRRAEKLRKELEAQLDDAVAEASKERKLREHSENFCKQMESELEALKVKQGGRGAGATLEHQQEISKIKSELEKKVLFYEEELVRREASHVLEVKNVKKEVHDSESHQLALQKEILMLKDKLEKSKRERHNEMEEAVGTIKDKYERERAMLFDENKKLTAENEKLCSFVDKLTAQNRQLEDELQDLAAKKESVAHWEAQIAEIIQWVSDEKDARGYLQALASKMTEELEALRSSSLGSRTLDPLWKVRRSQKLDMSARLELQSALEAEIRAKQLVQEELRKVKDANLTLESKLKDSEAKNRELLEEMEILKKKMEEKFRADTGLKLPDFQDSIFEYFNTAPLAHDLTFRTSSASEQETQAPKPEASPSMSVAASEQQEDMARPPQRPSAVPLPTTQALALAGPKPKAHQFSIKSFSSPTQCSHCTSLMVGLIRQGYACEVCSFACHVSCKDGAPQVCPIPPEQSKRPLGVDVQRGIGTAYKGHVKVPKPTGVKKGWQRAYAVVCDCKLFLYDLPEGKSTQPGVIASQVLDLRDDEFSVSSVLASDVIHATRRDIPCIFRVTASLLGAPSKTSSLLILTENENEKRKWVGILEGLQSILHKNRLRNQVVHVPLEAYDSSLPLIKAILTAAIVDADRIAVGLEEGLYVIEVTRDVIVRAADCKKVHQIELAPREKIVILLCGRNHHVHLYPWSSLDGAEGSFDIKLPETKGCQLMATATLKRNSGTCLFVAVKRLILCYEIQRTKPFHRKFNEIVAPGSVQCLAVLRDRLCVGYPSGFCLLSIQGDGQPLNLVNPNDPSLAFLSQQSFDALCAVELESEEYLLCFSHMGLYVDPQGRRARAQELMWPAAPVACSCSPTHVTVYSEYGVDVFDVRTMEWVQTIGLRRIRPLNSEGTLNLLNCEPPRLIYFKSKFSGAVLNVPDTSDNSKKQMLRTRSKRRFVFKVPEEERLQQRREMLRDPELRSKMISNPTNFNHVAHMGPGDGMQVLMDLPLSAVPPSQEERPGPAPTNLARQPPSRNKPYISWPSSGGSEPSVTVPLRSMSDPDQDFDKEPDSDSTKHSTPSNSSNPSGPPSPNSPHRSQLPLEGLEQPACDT
Sequence of Discoidin domain-containing receptor 2 (Homo sapiens) (Q16832 whole entry, the tested form may be a part): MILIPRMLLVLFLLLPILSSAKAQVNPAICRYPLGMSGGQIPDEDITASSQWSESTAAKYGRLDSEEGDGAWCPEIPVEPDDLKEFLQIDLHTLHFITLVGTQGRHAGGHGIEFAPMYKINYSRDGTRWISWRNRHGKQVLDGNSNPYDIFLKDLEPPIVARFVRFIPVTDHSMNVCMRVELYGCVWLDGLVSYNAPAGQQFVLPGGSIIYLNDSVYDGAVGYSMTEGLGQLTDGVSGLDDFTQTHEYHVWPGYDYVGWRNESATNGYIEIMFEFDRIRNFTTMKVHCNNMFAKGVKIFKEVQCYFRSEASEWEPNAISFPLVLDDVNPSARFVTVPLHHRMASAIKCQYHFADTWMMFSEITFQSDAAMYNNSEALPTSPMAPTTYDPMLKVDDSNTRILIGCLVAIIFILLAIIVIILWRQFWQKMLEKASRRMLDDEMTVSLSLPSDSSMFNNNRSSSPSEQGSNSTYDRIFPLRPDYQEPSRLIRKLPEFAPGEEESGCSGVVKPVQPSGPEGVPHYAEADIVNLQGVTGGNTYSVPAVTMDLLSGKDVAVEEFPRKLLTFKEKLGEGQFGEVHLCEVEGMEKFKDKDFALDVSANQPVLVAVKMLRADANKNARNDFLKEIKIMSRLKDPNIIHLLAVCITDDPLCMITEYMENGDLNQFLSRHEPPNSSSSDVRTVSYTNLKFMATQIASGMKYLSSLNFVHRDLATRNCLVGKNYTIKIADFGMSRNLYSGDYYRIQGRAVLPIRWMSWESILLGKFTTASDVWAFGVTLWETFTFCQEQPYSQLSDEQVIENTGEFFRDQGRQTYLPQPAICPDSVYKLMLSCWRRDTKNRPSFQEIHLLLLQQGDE

Activity [1]: 95%
Activity [2]: 85%
Activity [3]: 80%
GI50 (PC-3): 2.02 µM
GI50 (MDA-MB-435): 0.198 µM
GI50 (SW-620): 1.41 µM
Activity [5]: 110%
Activity [6]: 126%
Activity [7]: 105%
Activity [8]: 114%
Activity [9]: 85%
Activity [10]: 107%
Activity [11]: 92%
Activity [12]: 111%
Activity [13]: 123%
Activity [14]: 73%
Activity [15]: 61%
Activity [16]: 102%
Activity [17]: 96%
Activity [18]: 80%
Activity [19]: 68%
Activity [20]: 114%
Activity [21]: 125%
Activity [22]: 120%
Activity [23]: 94%
Activity [24]: 99%
Activity [25]: 119%
Activity [26]: 73%
Activity [27]: 110%
Activity [28]: 103%
Activity [29]: 88%
Activity (Homo sapiens): 109%
Activity [30]: 107%
SMILES: O=C1Nc2ncccc2/C1=C1/Nc2ncccc2C1=O
GI50 (SN12C): 1.41 µM
GI50 (A498): 1.66 µM
Activity [4]: 118%
GI50 (HOP-62): 1.37 µM
Activity (MCF7): 22.63%
